From PubChem BioAssay AID624055 (Southern Research Specialized Biocontainment Screening …, 2012)
Where “and” joins values, the source holds several entries; their conditions need not be identical. Equal entries are not always repeated. Calls of active or inactive are those of the source.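 Rule for the calls: active = compounds specific to the target that block phage lysis by more than 30% when retested across doses; inactive = the rest, not confirmed on retesting.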

Assays:
[1] = E. coli EV36 sensitization to T7 phage – EV36 K1 hybrid, OD600, round 6, dose response (AID 624055); conditions: E. coli EV36 T7 phage lysis, OD600; at 50 µM (top of the series)
Method in brief: (§1)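 Material: Escherichia coli EV36, a K1:K-12 hybrid strain | Input: Overnight culture at 1:100 dilution | Detection: Absorbance at 600 nm | Measure: Inhibition of phage lysis by OD600 | Compound: Two-fold serial compound dilution series, 1% DMSO final | Incubation: 1.5 h compound pre-exposure, 3 h post-infection | Probe or stimulus: T7 phage infection after compound pre-exposure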

[2] = tested on: E. coli EV36 T7 phage lysis, OD600; test: as above
Method in brief: as §1

Row | SMILES | phage lysis inhibition [1] | IC50 [2] [µM]
1 | O=C(Nc1cc(-c2ccc(OCCCC(F)(F)F)cc2)sc1C(=O)O)c1cc(Br)c(Br)o1 | -18.4% (inactive) and -21% (inactive) | –
2 | O=C(O)c1sc(-c2ccc(OCCCC(F)(F)F)cc2)cc1NC(=O)c1c(F)cc(F)cc1F | – | < 6.25
3 | O=C(O)c1sc(-c2ccc(OCCC(F)(F)F)cc2)cc1NC(=O)c1c(F)cc(F)cc1F | – | < 6.25
4 | [N-]=[N+]=NCCOc1ccc(-c2cc(NC(=O)c3c(F)cccc3F)c(C(=O)O)s2)cc1 | – | < 6.25
5 | CCCCOc1ccc(-c2cc(NC(=O)c3c(F)cccc3F)c(C(=O)O)s2)cc1 | – | < 6.25
6 | O=C(Nc1ccncc1)c1ccc2ncsc2c1 | 121% (inactive) | < 6.25
7 | O=C(O)c1sc(-c2ccc(OC(F)(F)F)cc2)cc1NC(=O)c1c(F)cccc1F | – | < 6.25
8 | O=C(NCc1ccncc1)c1ccc2ncsc2c1 | 128% (inactive) | –
9 | CCCCOc1ccc(-c2cc(NC(=O)c3cc(Br)c(Br)o3)c(C(=O)O)s2)cc1 | – | < 6.25
10 | O=C(Nc1cc(-c2ccc(OCCC(F)(F)F)cc2)sc1C(=O)O)c1ccc(Br)o1 | – | < 6.25
11 | CCCc1ccc(-c2cc(NC(=O)c3c(F)cc(F)cc3F)c(C(=O)O)s2)cc1 | – | < 6.25
12 | CCCCOc1ccc(-c2cc(NC(=O)c3c(F)cc(F)cc3F)c(C(=O)O)s2)cc1 | – | < 6.25
13 | CCCc1ccc(-c2cc(NC(=O)c3ccc(Br)o3)c(C(=O)O)s2)cc1 | – | < 6.25
14 | COc1cc2sc(NC(=O)c3ccc(Br)s3)nc2cc1F | -13% (inactive) | –
15 | O=C(Nc1cc(-c2ccc(OCC(F)(F)F)cc2)sc1C(=O)O)c1ccc(Br)o1 | – | < 6.25
16 | O=C(O)c1sc(-c2ccc(OCC(F)(F)F)cc2)cc1NC(=O)c1c(F)cccc1F | – | < 6.25
17 | O=C(Nc1cc(-c2ccc(OC(F)(F)F)cc2)sc1C(=O)O)c1cccc(F)c1 | -12.3% (inactive) | –

Row | SMILES | phage lysis inhibition [1] | IC50 [2] [µM]
18 | O=C(Nc1cc(-c2ccc(OCCCC(F)(F)F)cc2)sc1C(=O)O)c1ccc(Br)o1 | – | < 6.25
19 | CCOc1ccc(-c2cc(NC(=O)c3c(F)cc(F)cc3F)c(C(=O)O)s2)cc1 | – | < 6.25
20 | O=C(Nc1cc(-c2ccc(OC(F)(F)F)cc2)sc1C(=O)O)c1ccc(Br)o1 | – | < 6.25
21 | CCOc1ccc(-c2cc(NC(=O)c3c(F)cccc3C(F)(F)F)c(C(=O)O)s2)cc1 | – | < 6.25
22 | O=C(NC1CCNCC1)c1ccc2ncsc2c1 | 135% (inactive) | –
23 | CCCc1ccc(-c2cc(NC(=O)c3c(F)cccc3F)c(C(=O)O)s2)cc1 | – | < 6.25
24 | CCCc1ccc(-c2cc(NC(=O)c3cc(Br)c(Br)o3)c(C(=O)O)s2)cc1 | – | < 6.25
25 | CCOc1ccc(-c2cc(NC(=O)c3c(F)cccc3F)c(C(=O)O)s2)cc1 | – | < 6.25
26 | CCCCOc1ccc(-c2cc(NC(=O)c3ccc(Br)o3)c(C(=O)O)s2)cc1 | – | < 6.25
27 | O=C(O)c1sc(-c2ccc(OCC(F)(F)F)cc2)cc1NC(=O)c1c(F)cc(F)cc1F | – | < 6.25
28 | COc1ccc2nc(NC(=O)c3ccc(Br)s3)sc2c1 | – | < 0.21
29 | O=C(NCCc1ccncc1)c1ccc2ncsc2c1 | 127% (inactive) | –
30 | O=C(O)c1sc(-c2ccc(OCCC(F)(F)F)cc2)cc1NC(=O)c1c(F)cccc1F | – | < 6.25
31 | O=C(O)c1sc(-c2ccc(OCCCC(F)(F)F)cc2)cc1NC(=O)c1c(F)cccc1F | – | < 6.25
32 | CCCOc1ccc(-c2cc(NC(=O)c3c(F)cc(F)cc3F)c(C(=O)O)s2)cc1 | – | < 6.25
33 | CC(C)(C)c1ccc(-c2cc(NC(=O)c3ccc(Br)s3)c(C(=O)O)s2)cc1 | -10.5% (inactive) | –
34 | O=C(Nc1cc(-c2ccc(OC(F)(F)F)cc2)sc1C(=O)O)c1cc2ccccc2o1 | -11.1% (inactive) | –
